# Experimental data published in paper PMC3578425 (Pharmacological research : the official journal of the …, 2010).
# Several values for one entry are separate records, joined by “and”; a condition that tells them apart may be missing. Equal entries are not always repeated. Entries after “also recorded” stand apart in the source; their conditions may differ. Where two headings read alike, the source gives them in different places.
# Key:
# [1] = target: P2Y1 receptors on human platelets (Homo sapiens, UniProt P47900); experiment: [125I]MRS2500 binding assay with intact washed human platelets; details: for effect on [125I]MRS2500 binding: competing drug up to 100 μM
# [2] = target: P2Y1 receptors on mouse platelets (Mus musculus, UniProt P49650); experiment: [125I]MRS2500 binding assay with intact washed mouse platelets
# Summary of the method: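 Mouse washed platelets were prepared by differential centrifugation in Tyrode's buffer, pH 7.3, with 0.35% human serum albumin and apyrase (0.02 U/ml), held at 150,000 platelets/μl at 37°C. Platelet suspension (400 μl in 0.5 ml) was incubated 5 min with [125I]MRS2500 at 20°C or 37°C, with or without competitors. Samples were filtered on GF/C, washed five times with ice-cold buffer, and gamma-counted. Nonspecific binding was defined with 10 μM MRS2179.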
# P2Y1 receptor = details: read-out: Kd for the P2Y1 receptor; cited from earlier work
# human P2Y1 receptor = human P2Y1 receptor (Homo sapiens, UniProt P47900); assay type: binding; details: for Ki: read-out: Ki, inhibition of [125I]MRS2500 binding, competition curves
# [3] = tested on: platelets isolated from P2Y1(−/−) mice; experiment: [125I]MRS2500 binding to platelets isolated from P2Y1; design: species or system mouse
# [4] = tested on: membranes from wild-type insect cells (empty vector-infected Sf9); experiment: [125I]MRS2500 binding to membranes from empty vector-infected; details: wide range of membrane concentrations; nonspecific defined with 30 μM 2MeSADP
# [5] = wild-type mouse platelets, 10 μM competitor
# [6] = read-out: Ki, inhibition of [125I]MRS2500 binding, human platelets, competition
# [7] = P2Y1 receptor-expressing Sf9 membranes
# [8] = human platelets, 37°C, data not shown
# [9] = approximately 0.3 nM [125I]MRS2500, 300 ng membranes, data not shown
# Chain of P2Y1 receptors on mouse platelets (P49650 whole entry): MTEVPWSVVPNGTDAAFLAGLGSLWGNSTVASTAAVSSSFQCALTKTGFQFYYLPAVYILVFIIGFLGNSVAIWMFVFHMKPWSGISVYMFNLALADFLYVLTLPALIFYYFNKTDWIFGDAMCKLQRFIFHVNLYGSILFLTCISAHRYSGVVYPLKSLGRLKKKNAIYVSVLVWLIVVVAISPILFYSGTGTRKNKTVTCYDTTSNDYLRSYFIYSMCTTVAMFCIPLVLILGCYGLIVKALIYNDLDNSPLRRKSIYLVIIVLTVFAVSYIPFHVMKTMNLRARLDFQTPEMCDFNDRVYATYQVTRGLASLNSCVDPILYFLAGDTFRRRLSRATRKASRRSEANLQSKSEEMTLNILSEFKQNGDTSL
# Chain of P2Y1 receptors on human platelets (P47900 whole entry): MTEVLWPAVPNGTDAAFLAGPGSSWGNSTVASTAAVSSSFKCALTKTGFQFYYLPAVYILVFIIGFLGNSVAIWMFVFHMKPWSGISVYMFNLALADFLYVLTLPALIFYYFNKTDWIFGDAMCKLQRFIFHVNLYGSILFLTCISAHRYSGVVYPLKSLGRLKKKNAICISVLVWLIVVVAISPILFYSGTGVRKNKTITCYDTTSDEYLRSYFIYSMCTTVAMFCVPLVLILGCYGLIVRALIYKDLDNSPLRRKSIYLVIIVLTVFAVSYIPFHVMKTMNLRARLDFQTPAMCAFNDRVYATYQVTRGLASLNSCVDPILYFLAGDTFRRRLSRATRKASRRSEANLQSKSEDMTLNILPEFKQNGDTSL
# Chain of human P2Y1 receptor (P47900 whole entry): as above
smiles,measurement,setting,value
"CSCCNc1nc(SCCC(F)(F)F)nc2c1ncn2[C@@H]1O[C@H](COP(=O)(O)OP(=O)(O)C(Cl)(Cl)P(=O)(O)O)[C@@H](O)[C@H]1O [ARC-69931MX, [dichloro-[[[(2R,3S,4R,5R)-3,4-dihydroxy-5-[6-(2-methylsulfanylethylamino)-2-(3,3,3-trifluoropropylsulfanyl)purin-9-yl]oxolan-2-yl]methoxy-hydroxyphosphoryl]oxy-hydroxyphosphoryl]methyl]phosphonic acid, reference compound]",effect on [125I]MRS2500 binding,[1]; human platelets,Little effect
same,effect on [125I]MRS2500 binding,[2]; [5],no effect
"CNc1nc(Cl)nc2c1ncn2[C@H]1C[C@H](OP(=O)(O)O)[C@]2(COP(=O)(O)O)C[C@H]12 [MRS2279, 2-chloro-N^6-methyl-(N)-methanocarba-2′-deoxyadenosine-3′,5′-bisphosphate]",Kd,P2Y1 receptor,~10 nM
"CNc1nc(I)nc2c1ncn2[C@H]1C[C@H](OP(=O)(O)O)[C@]2(COP(=O)(O)O)C[C@H]12 [MRS2500, 2-iodo-N^6-methyl-(N)-methanocarba-2′-deoxyadenosine 3′,5′-bisphosphate]",Ki,[1]; [6],1.2 ± 0.15 nM
"O=c1ccn([C@@H]2O[C@H](COP(=O)(O)OP(=O)(O)OP(=O)(O)O)[C@@H](O)[C@H]2O)c(=O)[nH]1 [UTP, reference compound]",effect on [125I]MRS2500 binding,human P2Y1 receptor; concentrations up to 30 μM,no effect
"CSc1nc(N)c2ncn([C@@H]3O[C@H](COP(=O)(O)OP(=O)(O)O)[C@@H](O)[C@H]3O)c2n1 [2MeSADP, 2-methylthio-adenosine 5′-diphosphate, reference compound]",effect on residual [125I]MRS2500 binding,[3]; high concentration of competitor,not inhibited
same,effect on [125I]MRS2500 binding,[2]; [5],inhibited
"CSc1nc(N)c2ncn([C@H]3[C@H](O)[C@H](O)[C@@]4(COP(=O)(O)OP(=O)(O)O)C[C@H]34)c2n1 [MRS2365, (1′S,2′R,3′S,4′R,5′S)-4-[(6-amino-2-methylthio-9H-purin-9-yl)-1-diphosphoryloxymethyl]bicyclo[3.1.0]hexane-2,3-diol]",effect on [125I]MRS2500 binding,[2]; [5],inhibited
"Nc1ncnc2c1ncn2[C@@H]1O[C@H](COP(=O)(O)CP(=O)(O)OP(=O)(O)O)[C@@H](O)[C@H]1O [!!MeATP, reference compound]",effect on [125I]MRS2500 binding,[1]; human platelets,Little effect
"Nc1ncnc2c1ncn2[C@@H]1O[C@H](COP(=O)(O)OP(=O)(O)O)[C@@H](O)[C@H]1O [ADP, reference compound]",Ki,[1]; [6],15400 ± 9000 nM
same,effect on [125I]MRS2500 binding,"[2]; wild-type mouse platelets, 100 μM competitor",inhibited
same,Ki,human P2Y1 receptor; [7],625 ± 37 nM
CNc1ncnc2c1ncn2[C@H]1C[C@H](OP(=O)(O)O)[C@@H](COP(=O)(O)O)O1 [MRS2179],Ki,[1],72.5 ± 17 nM
same,effect on [125I]MRS2500 binding,[2]; [5],inhibited
same,Kd,P2Y1 receptor,~100 nM
"CNc1nc(I)nc2c1ncn2[C@H]1C[C@H](OP(=O)(O)O)[C@]2(COP(=O)(O)O)C[C@H]12 [[^125I]MRS2500, 2-iodo-N^6-methyl-(N)-methanocarba-2′-deoxyadenosine-3′,5′-bisphosphate]",specific binding of radioligand,[4],did not specifically bind; also recorded: no specific binding
same,specific binding of [125I]MRS2500,[3],not observed
same,Bmax (binding sites),"[1]; human platelets, 20°C, data not shown",147 sites/platelet
same,Bmax,"[1]; human platelets, 37°C",151 sites/platelet and 151 ± 1 sites/platelet
same,time binding was stable,[1]; [8],at least 15 min
same,time to apparent steady state binding,[1]; [8],60 to 90 s
same,time to steady state binding,"[1]; intact washed platelets (human or mouse), 20°C or 37°C",≤ 5 min
same,Kd,"[1]; read-out: Kd, saturation binding of [125I]MRS2500, human platelets, 37°C",0.61 nM
same,Bmax,"[2]; mouse platelets, 20°C, data not shown",253 sites/platelet
same,Kd,"[2]; read-out: Kd, saturation binding of [125I]MRS2500, mouse platelets, 20°C, data not shown",0.5 nM
same,Bmax,"[2]; wild-type mouse platelets, 37°C",229 sites/platelet and 229 ± 23 sites/platelet
same,time steady-state binding was maintained,human P2Y1 receptor; [9],at least 40 min
same,time to steady state binding,human P2Y1 receptor; [9],≤ 20 min
same,Kd,"human P2Y1 receptor; read-out: Kd, saturation binding of [125I]MRS2500, P2Y1 receptor-expressing Sf9 membranes, 4°C, one-site binding",1.1 ± 0.3 nM
same,Bmax for P2Y1 receptor expression in Sf9 cells,human P2Y1 receptor; saturation binding of [125I]MRS2500,13.3 ± 2.2 pmol/mg membrane protein
"Nc1ncnc2c1ncn2[C@@H]1O[C@H](COP(=O)(O)OP(O)(O)=S)[C@@H](O)[C@H]1O [ADP!S, reference compound]",Ki,human P2Y1 receptor; [7],1750 ± 750 nM
